{"source": "ChEMBL document CHEMBL5678798", "about": "(Clin Cancer Res, 2009)", "key": {"[1]": {"target": "Homeodomain-interacting protein kinase 3 (Homo sapiens) (UniProt Q9H422)", "assay": "Inhibition of N-terminal 6His-tagged recombinant human HIPK3 (161 to 562 residues) expressed in baculovirus infected Sf21 cells at 0.3 uM by filter binding assay relative to control", "outline": "(§1)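 Outsourced single-concentration screen in a commercial panel of 233 protein kinases, run as radiometric filter-binding activity assays. Test agent was tested at 0.3 or 3 µmol/L, as given in each line, from a 10 mmol/L DMSO stock. Activity is expressed as percent inhibition relative to control.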"}, "[2]": {"target": "FKBP12A/mTOR (Homo sapiens) (UniProt P62942+P42345)", "sequence (P62942 2-108 limits assumed, other chains not shown)": "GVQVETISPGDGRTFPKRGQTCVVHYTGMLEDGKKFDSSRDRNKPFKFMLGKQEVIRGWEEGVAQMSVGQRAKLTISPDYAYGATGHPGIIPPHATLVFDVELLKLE", "assay": "Inhibition of human mTOR/FKBP12 at 3 uM by filter binding assay relative to control", "assay_type": "protein-complex assay"}, "MCF7": {"test_system": "MCF7", "assay": "Induction of cell cycle arrest in human MCF7 cells assessed as cells accumulation at G1 phase at 1 umol/L incubated for 48 hrs by propidium iodide staining based flow cytometric analysis (reference value: 67%)", "assay_type": "functional", "details": "dose 1 µmol/L, at 1 µM", "outline": "(§2)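 COLO 205, MCF-7 or NCI-H929 cells seeded in 96-well plates overnight at 37°C, then exposed to DMSO or increasing compound concentrations for 24 or 48 h. Fixed and stained with propidium iodide (Vindelov method), then analysed by flow cytometry for sub-G1, G1, S and G2-M fractions. Experiment repeated twice.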"}, "[3]": {"target": "Phosphatidylinositol 4,5-bisphosphate 3-kinase catalytic subunit gamma isoform (Homo sapiens, UniProt P48736)", "assay": "Inhibition of PI3Kgamma (unknown origin)"}, "[4]": {"assay": "In vivo inhibition of IGF1R in mouse NIH-3T3/LISN cells implanted in IGF1-stimulated nu/nu CD-1 mouse assessed as reduction in IGF1R phosphorylation at 10 mg/kg, po pretreated for 4 hrs followed by IGF1 stimulation and measured after 10 min by […] relative to control", "assay_type": "functional", "details": "4.167 h, time 250 min", "outline": "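Female nu/nu CD-1 mice, three per group, bearing ~500 mm3 tumors, given one oral dose of compound or vehicle. At 4 h, 10 µg hIGF-I i.v. via tail vein; saline controls. Tumor and blood taken 10 min later. Tumor lysates in RIPA captured on anti-IGF-IR plates and probed with europium anti-phosphotyrosine. Phospho/total IGF-IR expressed as % of ligand-stimulated control. Blood levels by LC-MS/MS.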"}, "[5]": {"target": "Insulin receptor (Mus musculus) (UniProt P15208)", "details": "CD-1, dose 30.0 mg/kg, route po, time 2-24 hrs"}, "COLO 205 [6]": {"test_system": "COLO 205", "assay": "Induction of cell cycle arrest in human COLO 205 cells assessed as effect on sub-2N-DNA content at 0.03 to 10 uM incubated for 24 to 48 hrs by propidium iodide staining based flow cytometric analysis", "assay_type": "functional", "details": "dose 0.03-10 µM, time lower 24.0 hrs, time upper […]", "outline": "as §2"}, "[7]": {"assay": "Cytotoxicity against human PREC cells assessed as reduction in cell viability after 72 hrs by CellTiter-Glo assay", "assay_type": "toxicity, cell-based", "outline": "(§3)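 Cells seeded in 96-well plates, left overnight at 37°C, then exposed to a range of test concentrations for 72 h. Viability read by CellTiter-Glo luminescence; IC50 from four-parameter curve fit. Lines kept at 37°C, 5% CO2, in recommended growth medium.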"}, "[8]": {"target": "Serine/threonine-protein kinase B-raf (Homo sapiens, UniProt P15056, V600E)", "assay": "Inhibition of B-Raf V600E mutant (unknown origin)"}, "[9]": {"target": "Discoidin domain-containing receptor 2 (Homo sapiens) (UniProt Q16832)", "assay": "Inhibition of N-terminal His6-tagged recombinant human DDR2 (467 to end residues) expressed in baculovirus infected Sf21 cells at 0.3 uM by filter binding assay relative to control"}, "Aurora kinase B": {"target": "Aurora kinase B (Homo sapiens, UniProt Q96GD4)", "sequence (Q96GD4 whole entry)": "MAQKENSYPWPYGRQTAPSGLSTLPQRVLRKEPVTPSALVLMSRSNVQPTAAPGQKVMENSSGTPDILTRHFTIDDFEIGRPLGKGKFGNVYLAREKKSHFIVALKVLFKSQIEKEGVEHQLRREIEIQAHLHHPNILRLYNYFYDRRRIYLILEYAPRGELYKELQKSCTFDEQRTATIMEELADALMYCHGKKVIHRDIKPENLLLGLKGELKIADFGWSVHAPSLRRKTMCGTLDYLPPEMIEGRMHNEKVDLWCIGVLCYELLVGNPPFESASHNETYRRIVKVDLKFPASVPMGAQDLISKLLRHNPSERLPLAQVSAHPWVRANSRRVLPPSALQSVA", "assay": "Inhibition of Aurora B (unknown origin)"}, "[10]": {"target": "Serine/threonine-protein kinase Nek3 (Homo sapiens) (UniProt P51956)", "assay": "Inhibition of N-terminal 6His-tagged recombinant full length human NEK3 expressed in baculovirus infected Sf21 cells at 0.3 uM by filter binding assay relative to control", "outline": "(§4)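 KinaseProfiler panel of 233 kinases: radiometric filter-binding activity assays with compound at 0.3 or 3 µmol/L. Read-out is percent inhibition.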"}, "[11]": {"target": "Vascular endothelial growth factor receptor 2 (Homo sapiens, UniProt P35968)", "sequence (P35968 whole entry)": "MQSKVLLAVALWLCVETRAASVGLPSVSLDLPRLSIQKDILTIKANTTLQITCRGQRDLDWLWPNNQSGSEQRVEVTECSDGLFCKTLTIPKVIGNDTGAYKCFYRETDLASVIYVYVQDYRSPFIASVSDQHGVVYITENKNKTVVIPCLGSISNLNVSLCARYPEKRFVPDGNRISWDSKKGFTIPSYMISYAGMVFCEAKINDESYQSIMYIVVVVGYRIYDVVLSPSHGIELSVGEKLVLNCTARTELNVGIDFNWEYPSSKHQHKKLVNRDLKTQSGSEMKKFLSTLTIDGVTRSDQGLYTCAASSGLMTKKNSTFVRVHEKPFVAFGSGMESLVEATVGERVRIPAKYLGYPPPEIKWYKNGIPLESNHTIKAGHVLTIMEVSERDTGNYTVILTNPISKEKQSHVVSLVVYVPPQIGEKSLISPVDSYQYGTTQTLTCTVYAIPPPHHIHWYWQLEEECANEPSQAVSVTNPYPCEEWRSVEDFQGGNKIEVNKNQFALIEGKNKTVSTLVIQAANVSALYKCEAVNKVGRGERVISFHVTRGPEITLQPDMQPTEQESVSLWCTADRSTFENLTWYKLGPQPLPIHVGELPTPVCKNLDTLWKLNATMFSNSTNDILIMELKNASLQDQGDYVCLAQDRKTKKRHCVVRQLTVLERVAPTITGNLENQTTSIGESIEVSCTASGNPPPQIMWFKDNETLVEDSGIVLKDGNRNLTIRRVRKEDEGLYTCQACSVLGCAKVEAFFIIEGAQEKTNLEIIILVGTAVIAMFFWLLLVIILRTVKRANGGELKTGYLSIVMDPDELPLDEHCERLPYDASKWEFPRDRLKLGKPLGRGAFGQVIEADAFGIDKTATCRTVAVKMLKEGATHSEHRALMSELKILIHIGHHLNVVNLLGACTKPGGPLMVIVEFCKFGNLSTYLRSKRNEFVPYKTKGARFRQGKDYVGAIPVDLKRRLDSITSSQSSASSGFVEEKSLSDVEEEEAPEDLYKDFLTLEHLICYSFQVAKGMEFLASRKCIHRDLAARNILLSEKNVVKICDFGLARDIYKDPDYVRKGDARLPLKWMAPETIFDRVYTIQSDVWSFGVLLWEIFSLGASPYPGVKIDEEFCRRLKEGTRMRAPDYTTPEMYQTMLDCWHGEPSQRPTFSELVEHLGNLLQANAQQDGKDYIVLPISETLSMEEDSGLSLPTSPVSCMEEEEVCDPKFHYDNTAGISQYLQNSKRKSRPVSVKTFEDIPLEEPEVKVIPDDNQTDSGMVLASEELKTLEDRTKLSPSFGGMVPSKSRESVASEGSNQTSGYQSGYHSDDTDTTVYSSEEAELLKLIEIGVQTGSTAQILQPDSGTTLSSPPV", "assay": "Inhibition of VEGFR2 (unknown origin)"}, "NCI-H929": {"test_system": "NCI-H929", "assay": "Induction of cell cycle arrest in human NCI-H929 cells assessed as cells accumulation at G2 phase at 1 umol/L incubated for 48 hrs by propidium iodide staining based flow cytometric analysis (reference value: 33%)", "assay_type": "functional", "details": "dose 1 µmol/L, at 1 µM", "outline": "as §2"}, "[12]": {"target": "Ephrin type-A receptor 1 (Homo sapiens) (UniProt P21709)", "assay": "Inhibition of N-terminal 6His-tagged recombinant human EphA1 (568 to end residues) expressed in baculovirus infected Sf21 cells at 3 uM by filter binding assay relative to control", "outline": "as §1"}, "[13]": {"target": "Calcium/calmodulin-dependent protein kinase type IV (Homo sapiens) (UniProt Q16566)", "sequence (Q16566 whole entry)": "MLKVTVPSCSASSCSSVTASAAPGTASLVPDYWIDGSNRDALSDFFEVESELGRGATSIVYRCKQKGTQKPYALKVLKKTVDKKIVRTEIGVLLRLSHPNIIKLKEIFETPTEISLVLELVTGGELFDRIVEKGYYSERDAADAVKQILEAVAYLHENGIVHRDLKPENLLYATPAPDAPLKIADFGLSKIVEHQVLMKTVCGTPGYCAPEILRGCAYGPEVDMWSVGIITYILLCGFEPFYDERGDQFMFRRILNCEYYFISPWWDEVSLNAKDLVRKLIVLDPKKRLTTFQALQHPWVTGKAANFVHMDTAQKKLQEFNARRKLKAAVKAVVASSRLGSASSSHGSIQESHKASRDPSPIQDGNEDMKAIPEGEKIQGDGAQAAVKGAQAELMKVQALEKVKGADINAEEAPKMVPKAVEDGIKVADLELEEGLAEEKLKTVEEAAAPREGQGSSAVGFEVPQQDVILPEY", "assay": "Inhibition of C-terminal His6-tagged recombinant full length human CaMKIV expressed in baculovirus infected Sf21 cells at 3 uM by filter binding assay relative to control", "outline": "as §4"}, "[14]": {"target": "Inhibitor of nuclear factor kappa-B kinase subunit beta (Homo sapiens, UniProt O14920)", "assay": "Inhibition of IKK2 (unknown origin)"}, "[15]": {"assay": "Toxicity in nu/nu CD-1 mouse xenografted with human COLO 205 cells assessed as reduction in body weight at 30 mg/kg, po for 21 days relative to control", "set-up": "scale not given: the % may be the effect or the level left", "details": "in vivo, 504 h"}, "[16]": {"target": "Glycogen synthase kinase-3 beta (Homo sapiens, UniProt P49841)", "sequence (P49841 whole entry)": "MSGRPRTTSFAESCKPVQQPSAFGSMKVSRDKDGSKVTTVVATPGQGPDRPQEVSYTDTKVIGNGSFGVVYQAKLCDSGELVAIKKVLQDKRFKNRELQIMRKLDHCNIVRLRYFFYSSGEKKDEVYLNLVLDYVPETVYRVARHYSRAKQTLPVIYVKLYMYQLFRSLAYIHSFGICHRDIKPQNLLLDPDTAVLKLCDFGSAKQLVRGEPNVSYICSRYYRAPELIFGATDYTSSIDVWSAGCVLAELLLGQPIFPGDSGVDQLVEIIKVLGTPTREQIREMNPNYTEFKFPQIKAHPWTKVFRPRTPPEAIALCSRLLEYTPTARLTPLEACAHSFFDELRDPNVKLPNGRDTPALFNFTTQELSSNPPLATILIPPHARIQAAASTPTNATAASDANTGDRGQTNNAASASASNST", "assay": "Inhibition of GSK3beta (unknown origin)"}, "[17]": {"target": "Insulin-like growth factor 1 receptor (Homo sapiens, UniProt P08069)", "sequence (P08069 31-736 limits assumed)": "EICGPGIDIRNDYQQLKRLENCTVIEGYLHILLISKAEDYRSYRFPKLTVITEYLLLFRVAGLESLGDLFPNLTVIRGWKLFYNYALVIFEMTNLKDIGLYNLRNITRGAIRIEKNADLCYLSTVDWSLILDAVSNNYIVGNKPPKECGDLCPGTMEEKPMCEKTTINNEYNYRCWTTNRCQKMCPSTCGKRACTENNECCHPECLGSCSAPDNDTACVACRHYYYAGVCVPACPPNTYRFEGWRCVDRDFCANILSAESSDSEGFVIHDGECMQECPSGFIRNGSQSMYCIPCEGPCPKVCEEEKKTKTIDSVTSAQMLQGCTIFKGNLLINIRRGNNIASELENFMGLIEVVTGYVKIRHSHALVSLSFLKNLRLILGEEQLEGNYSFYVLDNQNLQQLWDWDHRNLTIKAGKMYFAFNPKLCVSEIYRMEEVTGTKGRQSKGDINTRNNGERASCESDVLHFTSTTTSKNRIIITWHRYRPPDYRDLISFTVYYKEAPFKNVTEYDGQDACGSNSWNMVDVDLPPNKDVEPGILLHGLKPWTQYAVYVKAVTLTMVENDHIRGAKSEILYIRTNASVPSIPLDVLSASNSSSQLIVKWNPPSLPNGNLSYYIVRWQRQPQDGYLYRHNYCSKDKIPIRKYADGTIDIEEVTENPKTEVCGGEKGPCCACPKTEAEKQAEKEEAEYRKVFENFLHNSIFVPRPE", "sequence (P08069 741-1367 limits assumed)": "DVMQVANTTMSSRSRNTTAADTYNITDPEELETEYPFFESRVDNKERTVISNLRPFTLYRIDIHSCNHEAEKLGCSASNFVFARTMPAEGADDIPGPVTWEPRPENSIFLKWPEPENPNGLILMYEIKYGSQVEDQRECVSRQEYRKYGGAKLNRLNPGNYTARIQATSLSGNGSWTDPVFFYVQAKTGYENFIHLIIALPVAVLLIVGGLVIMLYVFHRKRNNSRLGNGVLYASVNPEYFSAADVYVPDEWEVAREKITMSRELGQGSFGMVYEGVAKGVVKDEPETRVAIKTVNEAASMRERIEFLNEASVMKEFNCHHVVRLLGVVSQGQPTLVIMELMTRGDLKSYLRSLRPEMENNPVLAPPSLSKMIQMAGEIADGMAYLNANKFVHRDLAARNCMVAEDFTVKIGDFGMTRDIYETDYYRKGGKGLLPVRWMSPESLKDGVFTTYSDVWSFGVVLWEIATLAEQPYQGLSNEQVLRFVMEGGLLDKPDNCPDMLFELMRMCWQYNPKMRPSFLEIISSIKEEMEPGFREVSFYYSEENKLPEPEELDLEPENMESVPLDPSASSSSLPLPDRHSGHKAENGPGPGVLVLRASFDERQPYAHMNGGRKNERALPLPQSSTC", "assay": "Inhibition of N-terminal 6His-tagged recombinant human IGF-1R (959 to end residues) expressed in baculovirus infected Sf21 cells by filter binding assay"}, "[18]": {"target": "Receptor-type tyrosine-protein kinase FLT3 (Homo sapiens, UniProt P36888)", "sequence (P36888 whole entry)": "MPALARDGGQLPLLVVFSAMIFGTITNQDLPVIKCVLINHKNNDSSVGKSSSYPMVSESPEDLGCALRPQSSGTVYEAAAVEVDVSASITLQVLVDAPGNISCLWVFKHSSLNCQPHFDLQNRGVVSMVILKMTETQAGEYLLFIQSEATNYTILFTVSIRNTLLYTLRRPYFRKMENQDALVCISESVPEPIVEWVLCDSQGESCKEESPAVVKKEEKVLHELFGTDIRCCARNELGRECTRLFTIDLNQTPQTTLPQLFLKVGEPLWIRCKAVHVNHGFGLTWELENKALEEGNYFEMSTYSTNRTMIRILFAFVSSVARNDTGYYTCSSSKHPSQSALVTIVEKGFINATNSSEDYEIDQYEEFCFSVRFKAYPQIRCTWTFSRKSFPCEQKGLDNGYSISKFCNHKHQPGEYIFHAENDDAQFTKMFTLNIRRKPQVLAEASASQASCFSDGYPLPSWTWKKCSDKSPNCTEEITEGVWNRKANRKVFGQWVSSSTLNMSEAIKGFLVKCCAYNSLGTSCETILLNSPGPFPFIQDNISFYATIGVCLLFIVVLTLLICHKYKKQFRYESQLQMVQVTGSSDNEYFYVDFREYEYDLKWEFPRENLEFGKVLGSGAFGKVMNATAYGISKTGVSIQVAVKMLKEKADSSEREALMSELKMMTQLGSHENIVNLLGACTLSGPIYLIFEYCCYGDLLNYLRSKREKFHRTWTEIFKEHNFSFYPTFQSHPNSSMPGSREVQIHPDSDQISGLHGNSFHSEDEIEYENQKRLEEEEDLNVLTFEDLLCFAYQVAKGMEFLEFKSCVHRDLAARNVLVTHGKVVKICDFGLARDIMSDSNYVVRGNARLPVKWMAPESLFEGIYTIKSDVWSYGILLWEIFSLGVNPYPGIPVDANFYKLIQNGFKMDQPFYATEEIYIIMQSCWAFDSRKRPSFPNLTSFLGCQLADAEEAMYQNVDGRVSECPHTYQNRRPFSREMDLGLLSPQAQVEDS", "assay": "Inhibition of N-terminal GST tagged recombinant human Flt3 (564 to end residues) expressed in Sf21 cells by filter binding assay"}, "COLO 205 [19]": {"test_system": "COLO 205", "assay": "Induction of cell cycle arrest in human COLO 205 cells assessed as cells accumulation at G1 phase at 1 umol/L incubated for 48 hrs by propidium iodide staining based flow cytometric analysis (reference value: 65%)", "assay_type": "functional", "details": "dose 1 µmol/L, at 1 µM", "outline": "as §2"}, "[20]": {"target": "Fibroblast growth factor receptor 1 (Homo sapiens, UniProt P11362)", "assay": "Inhibition of N-terminal GST-tagged recombinant human FGFR1 (456 to 765 residues) expressed in baculovirus infected Sf21 cells by filter binding assay"}, "KMS-12-BM": {"test_system": "KMS-12-BM", "assay": "Antiproliferative activity against human KMS-12-BM cells assessed as reduction in cell viability after 72 hrs by CellTiter-Glo assay", "assay_type": "functional, cell-based", "outline": "as §3"}, "[21]": {"assay": "Toxicity in nu/nu CD-1 mouse xenografted with human HT-29 cells assessed as reduction in body weight at 30 mg/kg, po for 21 days relative to control", "assay_type": "organism-based", "details": "in vivo, 504 h, time 21 day"}, "[22]": {"target": "Tyrosine-protein kinase ZAP-70 (Homo sapiens, UniProt P43403)", "assay": "Inhibition of ZAP70 (unknown origin)"}}, "note": "The source made the active and inactive calls. No cut-off for these calls is given here."}
{"smiles": "CCc1cc(Nc2nccc(-c3c(-c4ccc(OC)c(C(=O)Nc5c(F)cccc5F)c4)nc4ccccn34)n2)c(OC)cc1N1CCC(N2CCN(S(C)(=O)=O)CC2)CC1", "values": [{"measurement": "inhibition", "setting": "[1]", "result": 1, "unit": "%"}, {"measurement": "inhibition", "setting": "[2]", "result": 4, "unit": "%"}, {"measurement": "Activity", "setting": "MCF7", "result": 76, "unit": "%"}, {"measurement": "IC50", "setting": "[3]", "result": "> 10000", "unit": "nM"}, {"measurement": "inhibition in vivo at 10 mg/kg", "setting": "[4]", "result": 95, "unit": "%"}, {"measurement": "inhibition", "setting": "[5]", "result": "inactive"}, {"measurement": "Activity", "setting": "COLO 205 [6]", "result": "inactive"}, {"measurement": "IC50 at 72 h", "setting": "[7]", "result": 68, "unit": "nM"}, {"measurement": "IC50", "setting": "[8]", "result": "> 2000", "unit": "nM"}, {"measurement": "inhibition", "setting": "[9]", "result": 0, "unit": "%"}, {"measurement": "IC50", "setting": "Aurora kinase B", "result": 4000, "unit": "nM"}, {"measurement": "inhibition", "setting": "[10]", "result": 1, "unit": "%"}, {"measurement": "IC50", "setting": "[11]", "result": 3200, "unit": "nM"}, {"measurement": "Activity", "setting": "NCI-H929", "result": 8, "unit": "%"}, {"measurement": "inhibition", "setting": "[12]", "result": 22, "unit": "%"}, {"measurement": "inhibition", "setting": "[13]", "result": 10, "unit": "%"}, {"measurement": "IC50", "setting": "[14]", "result": 13000, "unit": "nM"}, {"measurement": "Activity", "setting": "[15]", "result": 5, "unit": "%"}, {"measurement": "IC50", "setting": "[16]", "result": "> 25000", "unit": "nM"}, {"measurement": "IC50", "setting": "[17]", "result": 58, "unit": "nM"}, {"measurement": "IC50", "setting": "[18]", "result": 2850, "unit": "nM"}, {"measurement": "Activity", "setting": "COLO 205 [19]", "result": 78, "unit": "%"}, {"measurement": "IC50", "setting": "[20]", "result": 1880, "unit": "nM"}, {"measurement": "IC50", "setting": "KMS-12-BM", "result": 113, "unit": "nM"}, {"measurement": "Activity", "setting": "[21]", "result": "Non-Toxic"}, {"measurement": "IC50", "setting": "[22]", "result": "> 20000", "unit": "nM"}]}
